For seven compounds, MBC results are on record in ChEMBL document CHEMBL1139530, “Synthesis and antibacterial properties of novel hydrolyzable cationic amphiphiles. Incorporation of multiple head groups leads to impressive antibacterial activity” (2005).

What all share (assay type): functional
One assay has as its system Staphylococcus aureus. In words: Minimum bactericidal concentration against Staphylococcus aureus. In a few lines: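 S. aureus came from a blood agar colony and was grown in LB for 10 h at 37 °C with shaking to 10⁹-10¹⁰ cells/mL. Cells were exposed 5 h at 37 °C with shaking to amphiphile from a sterile-water stock, with water as the control. Dilutions were plated on LB agar for 24 h at 37 °C. MBC is the lowest concentration giving no colonies, averaged over three separate experiments.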

A further assay relates to Escherichia coli. Put plainly: Minimum bactericidal concentration against Escherichia coli. In a few lines:
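E. coli from a freeze-dried ampule was streaked on LB agar (37 °C, 24 h), and a single colony was grown in LB for 10 h at 37 °C with shaking to 10⁸-10⁹ cells/mL. Amphiphile from a sterile-water stock, or water as the control, was incubated 5 h at 37 °C with shaking. Dilutions were spread on LB agar for 24 h at 37 °C. MBC is the lowest concentration with no colonies, averaged over three experiments.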

For a further assay, the system named is Shigella sonnei. In words: Minimum bactericidal concentration against Shigella sonnei. In a few lines: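 A single S. sonnei colony was grown in LB for 12 h at 37 °C with shaking to 10⁷-10⁸ cells/mL, then exposed in tubes to amphiphile from a sterile-water stock, or water as the control, for 5 h at 37 °C with shaking. Diluted samples were spread on LB agar and incubated 24 h at 37 °C. MBC is the lowest concentration leaving no colonies; the value is the mean of three experiments.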

For the next assay, the system named is Enterococcus faecalis. Put plainly: Minimum bactericidal concentration against Enterococcus faecalis. In a few lines:
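Spread-plate MBC in LB broth (pH ≈7). E. faecalis came from a blood agar colony and was grown 12 h at 37 °C with shaking to 10⁷-10⁸ cells/mL. Amphiphile was added from a sterile-water stock, with water as the control, then incubated 5 h at 37 °C with shaking. Dilutions were plated on LB agar for 24 h at 37 °C. MBC is the lowest concentration giving no colonies; the value is the mean of three experiments.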

As a reminder, the MBC is the lowest tested concentration that kills the bacteria rather than only halting them.

In the case of `CCCCCCCCCCCCCCCCOC(=O)C[N+](C)(C)C`, the MBC is 24.5 µM in the assay on Staphylococcus aureus, 20.6 µM in the assay with Escherichia coli, 33.8 µM against Shigella sonnei and 22.5 µM in the assay on Enterococcus faecalis.
The matching figures for `CCCCCCCCCCCCCCC(COC(=O)C[n+]1ccccc1)(COC(=O)C[n+]1ccccc1)COC(=O)C[n+]1ccccc1`: 5.2 µM, 6.5 µM, 3.5 µM and 4.9 µM.
The matching figures for `CCCCCCCCCCCCCCC(COC(=O)C[n+]1ccccc1)COC(=O)C[n+]1ccccc1`: 13.9 µM, 8.2 µM, 8.9 µM and 10.4 µM.
`CCCCCCCCCCCCCCC(COC(=O)C[N+](C)(C)C)COC(=O)C[N+](C)(C)C`: the minimal bactericidal concentration (MBC) amounted to 15.1 µM in the assay with Staphylococcus aureus, 9.7 µM against Escherichia coli, 14.9 µM in the assay with Shigella sonnei and 12 µM in the assay with Enterococcus faecalis.
For `CCCCCCCCCCCCCCC(COC(=O)C[N+](C)(C)C)(COC(=O)C[N+](C)(C)C)COC(=O)C[N+](C)(C)C` the same measures were 11.3 µM, 7.3 µM, 9.6 µM and 9 µM.
Take `CCCCCCCCCCCCCCCC[n+]1ccccc1` [CETYLPYRIDINIUM BROMIDE]: the minimum bactericidal concentration (MBC) was found to be 15.6 µM in the assay on Staphylococcus aureus, 10.4 µM against Escherichia coli, 12.4 µM with Shigella sonnei and 16.3 µM against Enterococcus faecalis.
For Hexadecyl-trimethyl-ammonium bromide the same measures were 18.9 µM, 16.9 µM, 18.3 µM and 18.5 µM.
